ROMK mod: modulates human ROMK potassium channel activity; P48048; Tet-inducible ROMK, thallium flux fluorescence; actives lie on both sides; B-score at 10 µM; 130,000 tested, 2% active; AID 1918;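 active = signal ratio slope over the read window, or its plate-corrected B-score, at least 3 SD from the plate mean, either direction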;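 note: B-score of the F/F0 ratio slope over 7 to 12 s after thallium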
Arbovirus anti: blocks arbovirus infection; arbovirus infection cell-based antiviral screen; inhibition, % at 10 µM; 200,000 tested, 0.37% active; AID 1251; in the data active = inhibition above about 30%
Calpain2 inh: blocks pig calpain II enzyme activity; purified calpain II, fluorogenic peptide substrate, 30 min; inhibition, % at 16 µM; 220,000 tested, 0.37% active; AID 1236;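 active = inhibition above about 50%, limit read from the data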
KCC2 mod: modulators of human KCC2 chloride dependent transport. 190,000 tested, 2.2% active. Q9H2X9. KCC2 cells, thallium flux FluoZin-2 fluorescence. B-score of Tl+ flux slope (higher = more flux/activation; lower = inhibition) at 10 µM;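 active = thallium flux slope and its plate-corrected score both differing from the plate sample mean at a set confidence after two filtering rounds, in either direction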;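 note: slope of fluorescence scaled to starting intensity during 10 to 20 s after thallium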
Mdm2 ligase inh: Mdm2 E3 ligase (human) inhibition. cell-based MDM2 ubiquitination luciferase reporter, 2 h; 0 = plate control, 100 = twice control, blank-subtracted. signal enhancement, % at 5 µM. 210,000 tested, 0.11% active. AID 1230;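 active = signal enhancement of 30% or more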;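 note: luminescence tracks abundance of the self-degrading MDM2-luciferase fusion protein; higher signal means inhibition of MDM2 E3 ligase activity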
Target sequence (Q00987 whole entry, looked up, the tested form may be a part): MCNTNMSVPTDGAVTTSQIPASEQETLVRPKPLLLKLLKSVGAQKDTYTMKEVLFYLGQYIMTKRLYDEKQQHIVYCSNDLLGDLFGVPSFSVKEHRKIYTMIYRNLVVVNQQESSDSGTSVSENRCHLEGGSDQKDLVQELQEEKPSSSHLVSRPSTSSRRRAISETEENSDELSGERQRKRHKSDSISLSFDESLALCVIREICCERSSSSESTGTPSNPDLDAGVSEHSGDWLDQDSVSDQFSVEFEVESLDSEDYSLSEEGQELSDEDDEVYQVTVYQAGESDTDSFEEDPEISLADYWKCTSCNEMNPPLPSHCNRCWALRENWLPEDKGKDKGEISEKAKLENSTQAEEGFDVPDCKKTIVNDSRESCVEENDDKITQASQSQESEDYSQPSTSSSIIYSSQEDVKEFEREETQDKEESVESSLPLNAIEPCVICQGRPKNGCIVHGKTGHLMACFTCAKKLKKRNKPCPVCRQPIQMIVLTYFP
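Material: Stable MDM2–luciferase fusion reporter cells | Amount: 2000 cells seeded into each well | Dosing: One concentration, 5 µM, with 0.2% DMSO | Incubation: 4 h cell settling then 2 h compound exposure, 37 °C | Measured by: Luciferase luminescence | Read-out basis: % enhancement relative to plate controls after blank subtraction | Benchmarks: Control and blank well means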
PKD1 inh: PKD1 (human) kinase inhibition | Q15139 | inhibition, % (concentration not given with the values) | 200,000 tested, 0.056% active | PKD1 kinase fluorescence polarization assay; in the data active = inhibition above about 50%
KCC2 sec1: confirmation of human KCC2 transport modulators; shares compounds with KCC2 mod; HEK293-KCC2, thallium flux, FluoZin2 fluorescence; hits give high values; normalised thallium flux (F/F0 slope) at 10 µM; 3,700 tested, 15% active; AID 1713;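 active = thallium flux slope above the same plate's solvent-only control mean plus 3 SD; inconclusive = the two replicate wells disagree; inactive = no significant difference from solvent-only control wells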
KCC2 bumet counter: thallium flux persisting under bumetanide in KCC2 cells, counter-screen secondary assay. AID 1714. HEK293-KCC2 + bumetanide/ouabain, thallium flux FluoZin2; hits give high values. 3,700 tested, 49% active. shares compounds with KCC2 mod. normalized thallium flux at 10 µM;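 active = thallium entry rate above the same plate's blocked-transporter control wells by more than 3 SD; inconclusive = the two repeat wells disagree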;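 note: raw slope of fluorescence over initial fluorescence between 10 and 20 s after thallium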
KCC2 sec2: KCC2 (human) modulation, second secondary assay; AID 1715; shares compounds with KCC2 mod; normalized thallium flux at 10 µM; 3,700 tested, 23% active; HEK293-KCC2, thallium flux FluoZin2 fluorescence; actives lie on both sides; F/F0 rise rate, 10–20 s post-thallium;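 active = thallium flux slope more than 3 SD above or below the plate's solvent-only control mean, mostly below; inconclusive = the two repeat wells disagreed; inactive = no significant shift from solvent-only controls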;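 note: raw slope with 0.1% DMSO as baseline and bumetanide as block control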
HEK counter1: parental HEK flux effect, counter-screen. 3,700 tested, 46% active. shares compounds with KCC2 mod. thallium flux rate (normalised fluorescence) at 10 µM. HEK293 parental cells, thallium flux FluoZin2, ouabain; baseline-ratio fluorescence slope, 10–20 s after thallium. AID 1716;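 active = thallium flux rate significantly above the same plate's solvent-only control wells, beyond their mean plus 3 SD; inconclusive = the two replicate wells gave conflicting results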
KCC2 retest ouab: modulates human KCC2 on retest with ouabain; 3,700 tested, 48% active; raw Tl+ flux slope (below DMSO = inhibition, above = activation) at 10 µM; HEK293-KCC2, thallium flux FluoZin2 fluorescence; bidirectional: low = inhibitor, high = activator; shares compounds with KCC2 mod;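 active = thallium flux slope beyond 3 SD from same-plate DMSO control mean in most replicates, usually higher, sometimes lower; inconclusive = repeat tests gave conflicting results; inactive = no significant difference from controls in most replicates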;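 note: slope of initial-normalized fluorescence between seconds 10 and 20 after thallium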
HEK counter2: parental HEK flux effect, counter-screen 2; 3,700 tested, 33% active; thallium flux slope at 10 µM; HEK293 parental, thallium flux FluoZin-2 fluorescence slope; shares compounds with KCC2 mod; AID 1718;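 active = thallium flux slope above the same plate's solvent-control mean plus 3 SD in both duplicate wells; inconclusive = duplicate wells that disagreed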;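 note: run without ouabain in cells lacking the KCC2 cotransporter; slope of fluorescence scaled to its starting value between 10 and 20 s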
Starred values were filed as active, the others as inactive; u = inconclusive; x = not tested or not shown; ! = a repeat was not active. The list is not random: actives were taken first. Their share in the collection is about 3.7%.

SMILES	ROMK mod	Arbovirus anti	Calpain2 inh	KCC2 mod	Mdm2 ligase inh	PKD1 inh	KCC2 sec1	KCC2 bumet counter	KCC2 sec2	HEK counter1	KCC2 retest ouab	HEK counter2
O=C(O)CC/C(=C\c1ccc(N2CCCC2)c([N+](=O)[O-])c1)c1nc2ccccc2s1	0.982	53.7*	-119.5	-8.5*	-8.8	-0.3	0.00703	0.00456	0.0202*	0.00734	0.0109*	0.00974
Cc1ccc(C)n1NC(=O)c1ccc(O)cc1	0.227	0.9	-73.5	0.743	-2.7	7.2	x	x	x	x	x	x
CCCCOc1cccc(C(=O)NC(=S)Nc2cccc(C(F)(F)F)c2)c1	x	7.7	2.9	6.48*	-5.0	9.7	0.00753	0.0158*	u	0.0204*	0.0267*	0.0156*
CCOC(=O)Cc1cc(=O)n2[nH]c(-c3ccccc3)c(-c3ccccc3)c2n1	0.645	5.8	-147.9	6.01*	-16.3	1.4	0.00564	0.0183*	0.0311	0.0138*	u	0.0138*
S=c1[nH]nc(CSCc2ccccc2Cl)n1C1CCCCC1	-0.944	-0.1	65.2*	26.7*	-16.1	-6.5	0.00573	0.0307*	u	0.0285*	0.0275*	0.0198*
COc1ccc(S(=O)(=O)N2CCCCC2)cc1NC(=O)CSc1ncnc2ccccc12	x	5.9	-44.8	-3.25*	-14.1	-14.0	0.00807	0.00538	0.0318	u	0.0152*	0.0112
COc1ccccc1/C(C)=N/NC(=S)NCc1ccccc1	-0.426	-4.6	0.6	6.88*	-0.3	-7.4	0.00669	0.0155*	0.0315	0.0152*	u	0.014*
Nc1ccc2nc(-c3ccccn3)[nH]c2c1	x	0.3	-39.6	-0.0229	-6.8	-10.2	x	x	x	x	x	x
O=C(c1ccc2c(=O)n(-c3ccccc3)c(=S)[nH]c2c1)N1CCCCC1	-0.0479	6.6	17.9	-1.4	-9.8	-3.7	x	x	x	x	x	x
CC(C)(C)c1ccc(-c2n[nH]c(=S)n2/N=C/c2ccncc2)cc1	0.00447	3.1	-4.0	5.58*	-7.3	3.1	0.0107	0.018*	0.0324	0.0127*	u	0.0112
CCNc1ccc(C(=O)OCC(=O)c2cc(C)n(Cc3ccc4c(c3)OCO4)c2C)cc1[N+](=O)[O-]	-0.517	-1.7	-38.5	-0.071	3.4	-13.5	x	x	x	x	x	x
Cc1cc(=S)[nH]c2ccccc12	-0.0125	-2.9	10.8	5.84*	1.9	-0.7	0.00838	0.0154*	0.0285	0.0151*	u	0.0148*
COc1ccc2c(c1)O[C@H](c1ccc3c(c1)OCO3)[C@@H](OC(=O)N[C@H](C)C1CCCCC1)C2=O	-1.95	-22.0	-11.6	2.08	x	-9.4	x	x	x	x	x	x
O=C(NNC(=O)c1sccc1-n1cccc1)c1ccccc1	x	-5.9	28.6	1.93	1.7	-14.4	x	x	x	x	x	x
Cc1oc(-c2cccc(Cl)c2)nc1CN1CCCC(C(=O)NCc2ccco2)C1 (stereo unspecified)	-1.46	3.0	-40.1	x	-12.8	-4.3	x	x	x	x	x	x
O=c1[nH]nc(-c2ccc(F)cc2)cc1Cc1ccccn1	0.191	x	-11.7	0.583	-3.5	x	x	x	x	x	x	x
S=c1[nH]nc(-c2cc(-c3ccccc3)n[nH]2)n1/N=C/c1ccc(Cl)c(Cl)c1	-1.63	x	20.9	0.304	-7.8	x	x	x	x	x	x	x

Screening results (PubChem BioAssay)
